Measurements from different studies.
Each line is one published result; the experiments were not run side by side.
Target: Serine/threonine-protein kinase 25 (STK25, Homo sapiens, UniProt O00506)

SMILES	assay	conditions	endpoint	value
Cn1cc(-c2cccc(N3CCc4c(sc5c4CC(C)(C)C5)C3=O)c2CO)cc(Nc2ccncn2)c1=O	enzyme activity, inhibitor	1 µM	inhibition	-13%
COCc1c(-c2cc3cc(C)cc(OC)c3s2)c2c(N)ncnn2c1CN1CCNC(=O)C1	cell-free assay, competition with immobilised ligand	1 µM	inhibition	87%
Cn1cncc1[C@](O)(COc1ccc(C#N)cc1-c1ccc(OC(F)(F)F)cc1)c1ccc(C#N)cc1	cell-free assay, competition with immobilised ligand	1 µM	remaining binding	91%
O=c1[nH]c2ccccc2n1C1CCN(Cc2ccc(-c3[nH]c4cc5ncnc5cc4nc3-c3ccccc3)cc2)CC1	cell-free assay	0.5 µM	remaining signal	89.8%
COc1ncccc1-c1cnn2ccc(N3CCN(C(=O)OC(C)C)CC3)nc12	binding, competition with immobilised ligand	1 µM	remaining binding	65%
N#CC1(c2ccccn2)CCN(Cc2cc(C(=O)O)c(=O)n3ccccc23)CC1	cell-free assay, competition with immobilised ligand	1 µM	remaining binding	100%
Cc1nn(C)cc1-c1nc2c(N3CCN(Cc4ccc(Cl)cc4)CC3)c(Cl)cnc2[nH]1	binding, competition with immobilised ligand	1 µM	remaining binding	70%
Cn1cc(-c2cc(F)cc(N3CCn4c(cc5c4CCCC5)C3=O)c2CO)cc(Nc2ccc(N3CCN(C4COC4)CC3)cn2)c1=O	enzyme activity, inhibitor	0.1 µM	inhibition	8%
Nc1ncc(-c2nc(N3CCOCC3)nc(N3CCOCC3)n2)c(C(F)F)n1	binding, competition with immobilised ligand	10 µM	remaining binding	93%
CC(C)(C)c1cc(C=C(C#N)C#N)cc(Br)c1O	enzyme activity, inhibitor	0.5 µM	remaining activity	102%
